Results taken from ChEMBL document CHEMBL1157072 (Bioorg Med Chem, 2010).
In brackets after ≈: the same amount, converted by molar mass. Numbered stars: 1 amine (or outer) side, 2 acyl side, 3 side chain; on linkers, the order of the positions; unused ones are H or OH. Bridge positions count the residues as written; N and C are the ends. Square brackets hold non-standard residues; d marks the D form. Peptide text beside a SMILES is read from it. I, II: the chains in the order shown. Actinocin(1to9) = Cc1c2oc3c(C)ccc(C(=O)[*:2])c3nc-2c(C(=O)[*:1])c(N)c1=O; NMeV = CN[C@H](C(=O)O)C(C)C; Sar = CNCC(=O)O

Columns and labels:
[1] = test system: Staphylococcus aureus; assay: microbe, parasite or virus in culture; details: isolate d20A1
[2] = test system: Staphylococcus aureus; assay: Antibacterial activity against Staphylococcus aureus NCTC 8325 after 16 to 20 hrs by broth microdilution method; assay type: functional
Method in brief: (§1)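 Broth microdilution in cation-adjusted Mueller Hinton broth. Compounds were serially diluted twofold in DMSO at 50-fold final strength (2% DMSO final). The inoculum was 1 × 10^4 cells per well. Plates were incubated at 37 °C for 16–20 h, and growth was read as absorbance at 600 nm.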

[3] = Selectivity ratio of MIC for MBX-1090-resistant Staphylococcus aureus isolate d20A1 to MIC for Staphylococcus aureus NCTC 8325; assay type: functional
Method in brief: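 Ratio of resistant-mutant MIC to NCTC 8325 MIC. Both MICs came from broth microdilution in cation-adjusted MHB with 2% DMSO final and 1 × 10^4 cells per well, incubated at 37 °C for 16–20 h and read at 600 nm.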

[4] = test system: Staphylococcus aureus; assay: Antibacterial activity against Staphylococcus aureus NCTC 8325 harboring genetic deletion of mepRA gene after 16 to 20 hrs by broth microdilution method; assay type: functional
Method in brief: as §1

[5] = test system: Staphylococcus aureus; assay: Antibacterial activity against Staphylococcus aureus NCTC 8325 harboring genetic deletion of mepR gene after 16 to 20 hrs by broth microdilution method; assay type: functional
Method in brief: as §1

[6] = test system: Staphylococcus aureus; assay: Antibacterial activity against Staphylococcus aureus NCTC 8325 harboring genetic deletion of mepRA gene and carrying expression vector pG154 after 16 to 20 hrs by broth microdilution method; assay type: functional
Method in brief: as §1

[7] = test system: Staphylococcus aureus; assay: Antibacterial activity against Staphylococcus aureus NCTC 8325 harboring genetic deletion of mepRA gene and carrying expression vector pG154 after 16 to 20 hrs by broth microdilution method in presence of anhydrous tetracycline; assay type: functional
Method in brief: (§2)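 Broth microdilution in cation-adjusted MHB containing anhydrous tetracycline at 100 ng/ml final to induce the pG154 expression vector. Twofold DMSO compound dilutions were used (2% DMSO final) with 1 × 10^4 cells per well. Incubation was 37 °C for 16–20 h, and absorbance was read at 600 nm.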

[8] = test system: Staphylococcus aureus; assay: Antibacterial activity against Staphylococcus aureus NCTC 8325 harboring genetic deletion of mepRA gene and carrying expression vector pG154 with mepA gene after 16 to 20 hrs by broth microdilution method; assay type: functional
Method in brief: as §1

[9] = test system: Staphylococcus aureus; assay: Antibacterial activity against Staphylococcus aureus NCTC 8325 harboring genetic deletion of mepRA gene and carrying expression vector pG154 with mepA gene after 16 to 20 hrs by broth microdilution method in presence of anhydrous tetracycline; assay type: functional
Method in brief: as §2

[10] = test system: Staphylococcus aureus; assay: Antibacterial activity against Staphylococcus aureus NCTC 8325 carrying expression vector pG154 after 16 to 20 hrs by broth microdilution method in presence of anhydrous tetracycline; assay type: functional
Method in brief: as §2

[11] = test system: Staphylococcus aureus; assay: Antibacterial activity against Staphylococcus aureus NCTC 8325 carrying expression vector pG154 with mepA gene after 16 to 20 hrs by broth microdilution method in presence of anhydrous tetracycline; assay type: functional
Method in brief: as §2

[12] = test system: Staphylococcus aureus; assay: Antibacterial activity against Staphylococcus aureus NCTC 8325 carrying expression vector pG154 with mepA gene after 16 to 20 hrs by broth microdilution method; assay type: functional
Method in brief: as §1

[13] = test system: Staphylococcus aureus; assay: Antibacterial activity against Staphylococcus aureus NCTC 8325 after 16 to 20 hrs by broth microdilution method in presence of efflux pump inhibitor reserpine; assay type: functional
Method in brief: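 Broth microdilution in cation-adjusted MHB with reserpine at 20 µg/ml final in the medium as efflux inhibitor. Twofold DMSO dilutions were made (2% DMSO final) with 1 × 10^4 cells per well. Incubation was 37 °C for 16–20 h, with growth read at 600 nm.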

[14] = test system: Staphylococcus aureus; assay: Antibacterial activity against Staphylococcus aureus NCTC 8325 carrying expression vector pG154 after 16 to 20 hrs by broth microdilution method; assay type: functional
Method in brief: as §1

[15] = test system: Staphylococcus aureus; assay: Upregulation of mepB gene expression in MBX-1090-resistant Staphylococcus aureus isolate d20A1 at 0.4 ug/ml by RT-PCR analysis relative to wild type; assay type: functional
[16] = test system: Staphylococcus aureus; assay: Modulation of ribH gene expression in MBX-1090-resistant Staphylococcus aureus isolate d20A1 at 0.4 ug/ml by RT-PCR analysis relative to wild type; assay type: functional
[17] = test system: Staphylococcus aureus; assay: Upregulation of mepA gene expression in MBX-1090-resistant Staphylococcus aureus isolate d20A1 at 0.4 ug/ml by RT-PCR analysis relative to wild type; assay type: functional
[18] = Dissociation constant, pKa of the compound; assay type: physicochemical
[19] = test system: Staphylococcus aureus; assay: Modulation of ribD gene expression in MBX-1090-resistant Staphylococcus aureus isolate d20A1 at 0.4 ug/ml by RT-PCR analysis relative to wild type; assay type: functional
[20] = test system: Staphylococcus aureus; assay: Upregulation of conventional hypothetical protein mRNA expression in MBX-1090-resistant Staphylococcus aureus isolate d20A1 at 0.4 ug/ml by RT-PCR analysis relative to wild type; assay type: functional
[21] = test system: Staphylococcus aureus; assay: Modulation of ribE gene expression in MBX-1090-resistant Staphylococcus aureus isolate d20A1 at 0.4 ug/ml by RT-PCR analysis relative to wild type; assay type: functional
[22] = test system: Staphylococcus aureus; assay: Modulation of ribA gene expression in MBX-1090-resistant Staphylococcus aureus isolate d20A1 at 0.4 ug/ml by RT-PCR analysis relative to wild type; assay type: functional
[23] = test system: Staphylococcus aureus; assay: Downregulation of protein A gene expression in MBX-1090-resistant Staphylococcus aureus isolate d20A1 at 0.4 ug/ml by RT-PCR analysis relative to wild type; assay type: functional

`O=C(N[C@H](CO)[C@H](O)c1ccc([N+](=O)[O-])cc1)C(Cl)Cl` [CHLORAMPHENICOL] gave an MIC [1] of 8 µg/mL (≈ 24.8 µM) and an MIC [2] of 8 µg/mL (≈ 24.8 µM).
With `COc1cc(Cc2cnc(N)nc2N)cc(OC)c1OC` [TRIMETHOPRIM] the MIC [1] was 3.12 µg/mL (≈ 10.8 µM) and the MIC [2] was 3.12 µg/mL (≈ 10.8 µM).
For `CC1(C)S[C@@H]2[C@H](NC(=O)[C@H](N)c3ccccc3)C(=O)N2[C@H]1C(=O)O` [AMPICILLIN], the MIC [1] was 0.0625 µg/mL (≈ 0.179 µM) and the MIC [2] was 0.0625 µg/mL (≈ 0.179 µM).
In the case of `CN[C@@H]1[C@H](O[C@H]2[C@H](O[C@H]3[C@H](O)[C@@H](O)[C@H](N=C(N)N)[C@@H](O)[C@@H]3N=C(N)N)O[C@@H](C)[C@]2(O)C=O)O[C@@H](CO)[C@H](O)[C@H]1O` [STREPTOMYCIN], the Selectivity ratio [3] is reported as 4, the MIC [1] is reported as 128 µg/mL (≈ 220 µM) and the MIC [2] is reported as 32 µg/mL (≈ 55 µM).
Work on `CN(C)[C@@H]1C(O)=C(C(N)=O)C(=O)[C@@]2(O)C(O)=C3C(=O)c4c(O)cccc4[C@@](C)(O)[C@H]3C[C@@H]12` [TETRACYCLINE] yielded an MIC [1] of 0.5 µg/mL (≈ 1.13 µM) and an MIC [2] of 0.5 µg/mL (≈ 1.13 µM).
Molecule `c1cc2cc(-c3ccc4cc(-c5ccc6oc(C7=NCCN7)cc6c5)[nH]c4c3)[nH]c2cc1C1=NCCN1` has an MIC [4] of 1 µg/mL (≈ 2.06 µM), an MIC [5] of 0.5 µg/mL (≈ 1.03 µM) and an MIC [6] of 1 µg/mL (≈ 2.06 µM). For the same molecule, the MIC [7] was 0.5 µg/mL, the MIC [8] was 0.5 µg/mL (≈ 1.03 µM) and the MIC [9] was 0.5 µg/mL. It also gave an MIC [10] of 1 µg/mL, an MIC [11] of 0.25 µg/mL and an MIC [12] of 1 µg/mL (≈ 2.06 µM). The MIC [13] was 0.25 µg/mL, the MIC [1] was 1 µg/mL (≈ 2.06 µM) and the MIC [14] was 1 µg/mL (≈ 2.06 µM). It also gave an MIC [2] of 0.5 µg/mL (≈ 1.03 µM).
Work on `O=C(O)c1cn(C2CC2)c2cc(N3CCNCC3)c(F)cc2c1=O` [CIPROFLOXACIN] yielded a Selectivity ratio [3] of 2, an MIC [1] of 0.391 µg/mL (≈ 1.18 µM) and an MIC [2] of 0.195 µg/mL (≈ 0.589 µM).
In the case of `CC[C@H]1OC(=O)[C@H](C)[C@@H](O[C@H]2C[C@@](C)(OC)[C@@H](O)[C@H](C)O2)[C@H](C)[C@@H](O[C@@H]2O[C@H](C)C[C@H](N(C)C)[C@H]2O)[C@](C)(O)C[C@@H](C)C(=O)[C@H](C)[C@@H](O)[C@]1(C)O` [ERYTHROMYCIN], the MIC [1] is reported as 0.5 µg/mL (≈ 0.681 µM) and the MIC [2] is reported as 1 µg/mL (≈ 1.36 µM).
In the case of `CC1(C)S[C@@H]2[C@H](NC(=O)C(C(=O)O)c3ccccc3)C(=O)N2[C@H]1C(=O)O` (some centres not stated) [CARBENICILLIN], the MIC [1] is reported as 0.0625 µg/mL (≈ 0.165 µM) and the MIC [2] is reported as 0.0625 µg/mL (≈ 0.165 µM).
Work on `Cc1onc(-c2ccccc2)c1C(=O)N[C@@H]1C(=O)N2[C@@H]1SC(C)(C)[C@@H]2C(=O)O` [OXACILLIN] yielded an MIC [1] of 0.125 µg/mL (≈ 0.311 µM) and an MIC [2] of 0.125 µg/mL (≈ 0.311 µM).
With `Cc1c2oc3c(C)ccc(C(=O)N[C@@H]4C(=O)N[C@H](C(C)C)C(=O)N5CCC[C@H]5C(=O)N(C)CC(=O)N(C)[C@@H](C(C)C)C(=O)O[C@@H]4C)c3nc-2c(C(=O)N[C@@H]2C(=O)N[C@H](C(C)C)C(=O)N3CCC[C@H]3C(=O)N(C)CC(=O)N(C)[C@@H](C(C)C)C(=O)O[C@@H]2C)c(N)c1=O` [DACTINOMYCIN] (I: T[dV]P[Sar][NMeV] / II: T[dV]P[Sar][NMeV]; ester I:1-I:C, II:1-II:C; linker I:N-II:N via Actinocin(1to9)) the MIC [1] was 0.625 µg/mL (≈ 0.498 µM) and the MIC [2] was 0.625 µg/mL (≈ 0.498 µM).
For `c1cc2cc(-c3ccc(-c4cc5ccc(C6=NCCN6)cc5[nH]4)cc3)[nH]c2cc1C1=NCCN1`, the MIC [4] was 0.5 µg/mL (≈ 1.12 µM), the “fold change (FC)” value [15] was 4.2 and the “fold change (FC)” value [16] was 2.1. For the same molecule, the MIC [5] was 0.25 µg/mL (≈ 0.562 µM), the MIC [6] was 0.5 µg/mL (≈ 1.12 µM) and the “fold change (FC)” value [17] was 8.7. The pKa [18] was 9.6, the MIC [7] was 0.5 µg/mL and the “fold change (FC)” value [19] was 1.3. For the same molecule, the MIC [8] was 0.25 µg/mL (≈ 0.562 µM), the “fold change (FC)” value [20] was 6.8 and the “fold change (FC)” value [21] was 1.2. The MIC [9] was 8 µg/mL, the MIC [10] was 1 µg/mL and the “fold change (FC)” value [22] was 1.2. The MIC [11] was 0.25 µg/mL, the MIC [12] was 0.5 µg/mL (≈ 1.12 µM) and the MIC [13] was 0.125 µg/mL. It also gave an MIC [1] of 0.5 µg/mL (≈ 1.12 µM), an MIC [14] of 0.5 µg/mL (≈ 1.12 µM) and an MIC [2] of 0.25 µg/mL (≈ 0.562 µM). The “fold change (FC)” value [23] was 3.1.
